Several values for one entry are separate records, joined by “and”; a condition that tells them apart may be missing. Identical values can stand only once.
Columns and labels:
A. baumannii NCTC 13420 = assay: Broth microdilution MIC/MBC, A. baumannii; format: cell-based, Acinetobacter baumannii; conditions: for MIC A. baumannii NCTC 13420: value before the parentheses, two values = two repeats; for MBC A. baumannii NCTC 13420: value in parentheses
P. aeruginosa NCTC 13437 = assay: Broth microdilution MIC/MBC, P. aeruginosa; format: cell-based, Pseudomonas aeruginosa; conditions: value before the parentheses; two values = two repeats
In short: (§1)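 CLSI broth microdilution in cation-adjusted Mueller–Hinton broth. Log-phase cultures were diluted to 7.5 × 10^5 CFU/mL, then mixed 1:1 with 2-fold serial dilutions of gold complexes from DMSO or water stocks, in triplicate, and held 37 °C, 18 h, static. MIC: lowest concentration giving >90% inhibition by OD600 against medium-only and bacteria-only wells. […] E. coli ATCC 25922 quality control was checked each run with ciprofloxacin and […].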

E. cloacae NCTC 13405 = assay: Broth microdilution MIC/MBC, E. cloacae; format: cell-based, Enterobacter cloacae; conditions: value before the parentheses; two values = two repeats
In short: as §1

[1] = system: K. pneumoniae ATCC 700603; assay: Broth microdilution MIC/MBC, K. pneumoniae; format: cell-based, Klebsiella pneumoniae; conditions: value before the parentheses; two values = two repeats
In short: as §1

S. aureus JE2 (USA300) = assay: Broth microdilution MIC/MBC, S. aureus; format: cell-based, Staphylococcus aureus; conditions: for MBC S. aureus JE2 (USA300): value in parentheses; for MIC S. aureus JE2 (USA300): value before the parentheses, two values = two repeats
In short: as §1

E. faecium ATCC 700221 = assay: Broth microdilution MIC/MBC, E. faecium; format: cell-based, Enterococcus faecium; conditions: for MIC E. faecium ATCC 700221: value before the parentheses, two values = two repeats; for MBC E. faecium ATCC 700221: value in parentheses
In short: as §1

E. coli ATCC 25922 = assay: Broth microdilution MIC/MBC, E. coli; format: cell-based, Escherichia coli; conditions: value before the parentheses; two values = two repeats
In short: as §1

Gram-negative strains = assay: Broth microdilution, Gram-negative strains taken together; format: cell-based
Log P determination = conditions: n-octanol/water, Au by FAAS

Row | Compound | MIC A. baumannii NCTC 13420 (A. baumannii NCTC 13420) | MIC P. aeruginosa NCTC 13437 (P. aeruginosa NCTC 13437) | MIC E. cloacae NCTC 13405 (E. cloacae NCTC 13405) | MIC K. pneumoniae ATCC 700603 [1] | MIC S. aureus (S. aureus JE2 (USA300)) | MBC S. aureus JE2 (USA300) (S. aureus JE2 (USA300)) | fold enhancement of activity over auranofin, S. aureus (S. aureus JE2 (USA300); vs auranofin) | MIC E. faecium ATCC 700221 (E. faecium ATCC 700221) | MBC E. faecium ATCC 700221 (E. faecium ATCC 700221) | MIC E. coli ATCC 25922 (E. coli ATCC 25922) | activity toward Gram-negative strains (in words) (Gram-negative strains) | log P (Log P determination) | MBC A. baumannii NCTC 13420 (A. baumannii NCTC 13420) | MIC S. aureus JE2 (USA300) (S. aureus JE2 (USA300))
1 | CC[P+](CC)(CC)[Au-][S]c1ccc([N+](=O)[O-])cc1 [Compound 19, (4-Nitrobenzenethiolato)(triethylphosphine) Gold(I)] | >546 µM | >546 µM | >546 µM | >546 µM | in the nanomolar range | 0.02 µM | up to 10 | 0.06 µM and 0.1 µM | 0.5 µM | >546 µM | completely inactive | >3.28 | – | –
2 | CC[PH](CC)(CC)[Au][S]c1ccc(C(F)(F)F)cc1 [Compound 20, (4-(Trifluoromethyl)benzenethiolato)(triethylphosphine) Gold(I)] | 520 µM | >520 µM | >520 µM | >520 µM | – | 0.2 µM | – | 0.02 µM | 0.2 µM | >520 µM | completely inactive | >3.18 | > 520 µM | –
3 | FC(F)(F)c1ccc(P(c2ccc(C(F)(F)F)cc2)c2ccc(C(F)(F)F)cc2)cc1.[Cl][Au] [Compound 30, (Tris(4-trifluoromethylphenyl)phosphine)gold Chloride] | >366 µM | >366 µM | >366 µM | >366 µM | – | 11 µM | – | >366 µM | – | >366 µM | – | >3.94 | – | –
4 | CCCC[P+](CCCC)(CCCC)[Au-][S][C@@H]1OC(COC(C)=O)[C@@H](OC(C)=O)[C@H](OC(C)=O)C1OC(C)=O (stereo partly drawn) [Compound 32, (2,3,4,6-Tetra-O-acetyl-1-thio-β-D-glucopyranosato)(tri-n-butylphosphine) Gold(I)] | 84 µM | >336 µM | >336 µM | >336 µM | – | 3 µM | – | 3 µM and 5 µM | 3 µM | >336 µM | completely diminished the activity | >4.32 | > 336 µM | 3 µM
5 | CC(=O)OCC1O[C@@H]([S][Au-][P+](c2ccccc2)(c2ccccc2)c2ccccc2)C(OC(C)=O)[C@@H](OC(C)=O)[C@@H]1OC(C)=O (stereo partly drawn) [Compound 33, (2,3,4,6-Tetra-O-acetyl-1-thio-β-D-glucopyranosato)-(triphenylphosphine) Gold(I)] | >311 µM | >311 µM | >311 µM | >311 µM | – | 2 µM | – | 5 µM | 5 µM | >311 µM | – | >3.87 | – | 1 µM and 2 µM
